The results in this text go back to PubChem BioAssay AID617 (SRMLSC, 2007).

Screen size: about 1,300 compounds; about 1,200 (92%) were called active. The rule behind the calls is not given here. The set was probably picked from earlier hits. A selection follows. Results with a measured potency or affinity are listed apart.

The experiment in a line: growth inhibitors of E. coli tolC mutant, dose response, strain BW25113 ΔtolC::kan (AID 617). Conditions: OD615, at 100 µM (top of the series). The method in brief: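 System – E. coli BW25113 ΔtolC::kan bacteria · Input – inoculum from 1:1000-diluted 1.5 h subculture · Buffer or medium – LB plus kanamycin · Compound – serial dilution series of compound · Timing – bacterial growth with compound for 20 h, 37 °C · Measured by – OD615 · Read-out basis – growth-inhibition IC50 from four-parameter logistic curve, bounds set to 0% and 100% · Benchmarks – chloramphenicol 30 µM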
Turning to `O=C(COc1ccc(Cl)cc1)Nc1nc(-c2cccs2)cs1`, the result was inactive. With `COc1cc(C(=O)Nc2nc(-c3cccs3)cs2)cc(OC)c1OC`, the outcome was inactive. Then `CC(C)n1c(C(=O)OCC(=O)NCc2ccc3c(c2)OCO3)cc2occc21`, with “inactive”; and `CCOC(=O)c1c(N)sc2c(OC)c(Br)ccc12`, with “inactive”; and `O=C(C1CCN(Cc2cc(Cl)ccc2O)CC1)N1CCN(Cc2ccccc2)CC1`, with “inactive”. Turning to `CCCCCCn1c(CN2CCCC(C)C2)nc2c1c(=O)n(C)c(=O)n2C` (stereo not drawn), the molecule was classed as inactive.

Turning to `Cc1ccc(N(CC(=O)Nc2ccc3c(c2)OCCO3)S(=O)(=O)c2c(C)noc2C)cc1`, the molecule was called inactive. For the molecule `COc1ccccc1N1CCN(C(=O)c2cc(-c3ccc(Br)cc3)on2)CC1`, the result was inactive. Turning to `COc1ccccc1N1CCN(C(=O)c2oc3cc(C)c(C)cc3c2C)CC1`, the outcome was inactive. With `Cc1ccc(-c2noc(CCC(=O)N3CCN(c4cccc(C(F)(F)F)c4)CC3)n2)cc1`, the call was inactive. In the case of `Cc1ccc(-c2nnn(CC(=O)N(Cc3cccs3)C(C(=O)NC(C)(C)C)c3ccco3)n2)o1` (stereo not drawn) it was “inactive”. In the case of `Cc1ccc(-c2noc(CN3CCN(c4ccccc4F)CC3)n2)cc1` it was “inactive”; in that of `C=C(C)COc1ccc(-c2[nH]ncc2-c2ccc(OC)c(OC)c2)c(O)c1`, “inactive”; in that of `COc1ccc(-c2cnc(N)n2CC2CCCO2)cc1` (stereo not drawn), “inactive”. Turning to `COc1cc(OC)cc(-n2nnnc2SCC(=O)N2CCCc3ccccc32)c1`, the outcome was inactive. As for `Cn1c(-c2ccc3c(c2)OCO3)cnc1N`, the molecule was called inactive.

For the molecule `CCCCCc1c(C)nc(Nc2ccccc2)[nH]c1=O`, the outcome was inactive. Regarding `Cc1nn(-c2ccccc2)c2[nH]c(=O)c(CNCc3ccc4c(c3)OCO4)cc12`, the outcome was inactive. For the molecule `CCOC(=O)C1(N(CC)CC)Sc2cc(C)ccc2NC1=O` (stereo not drawn), the call was inactive. For `Cc1cc(=O)oc2c1ccc1oc(/C(=N/O)c3ccccc3)c(C)c12`, the molecule was classed as inactive. Then `CN(C)Cc1nc2c(c(=O)[nH]1)C1(CCCCC1)Cc1ccccc1-2`, with “inactive”; and `Clc1ccc(Cn2ncc3c(N4CCCCC4)ncnc32)c(Cl)c1`, with “inactive”.

Regarding `COc1ccc(-c2csc(N(CC3CCCO3)C(=O)c3ccco3)n2)cc1` (stereo not drawn), the call was inactive. Take `CN1/C(=C\C(=O)c2cccs2)Sc2ccccc21`: the outcome was inactive. Then `CCOC(=O)c1ccc(NS(=O)(=O)c2ccc(SC)cc2)cc1`, with “inactive”; and `O=C(c1cc(C2CC2)on1)N1CCN(C(c2ccccc2)c2ccccc2)CC1`, with “inactive”; and `CC(C)n1c2ccccc2c2nc3ccccc3nc21`, with “inactive”.

On to `CCOC(=O)C1CCN(Cc2cn[nH]c2-c2ccc(C)cc2)CC1`, for which the result was inactive.
